ChEMBL document CHEMBL4825662 (J Med Chem, 2021)
In brackets after ≈: the same amount, converted by molar mass. Blank lines part the entries; values can stand above or below the molecule they belong to.

Tests used:
[1] = Cytotoxicity against African green monkey Vero cells by MTT assay; type: cell-based; settings: chlorocebus sabaeus
Method in brief: (§1)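 Viability was assessed by MTT after culture with compound at 0.01 nM to 100 μM, run in parallel with plaque reduction assays. Values are the average of at least two testing occasions.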

Human orthopneumovirus [2] = test: Antiviral activity against Respiratory syncytial virus A2 infected in African green monkey Vero cells by Plaque reduction assay; type: functional, organism-based
[3] = Protein binding in rat plasma assessed as unbound fraction at 5 uM by LC-MS/MS analysis based equilibrium dialysis method; type: ADME, cell-free
[4] = Intrinsic clearance in human liver microsomes preincubated followed by NADPH addition and measured up to 45 mins by LC-MS/MS analysis; type: ADME, Microsome
[5] = Apparent permeability of compound in wild type MDCK at 10 uM incubated for 1 hr by LC-MS/MS assay; type: ADME, Canis lupus familiaris; settings: dog
[6] = Protein binding in dog plasma assessed as unbound fraction at 5 uM by LC-MS/MS analysis based equilibrium dialysis method; type: ADME, cell-free, Canis lupus familiaris
[7] = Protein binding in human plasma assessed as unbound fraction at 5 uM by LC-MS/MS analysis based equilibrium dialysis method; type: ADME, cell-free
[8] = Intrinsic clearance in Sprague-Dawley rat liver microsomes preincubated followed by NADPH addition and measured up to 45 mins by LC-MS/MS analysis; type: ADME, Microsome
[9] = Intrinsic clearance in Beagle dog liver microsomes preincubated followed by NADPH addition and measured up to 45 mins by LC-MS/MS analysis; type: ADME, Canis lupus familiaris, Microsome
Human orthopneumovirus [10] = test: Antiviral activity against Respiratory syncytial virus A2 infected in human Hep2 cells by Plaque reduction assay; type: functional, organism-based; settings: A2, HEp-2
Method in brief: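 Hep2 cells were infected with RSV strain A2 in the presence of compound. Plaques were detected by immunostaining after 48 h. Values are the average of at least two testing occasions.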

[11] = Cytotoxicity against human Hep2 cells; type: cell-based; settings: HEp-2 cells
Method in brief: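 Hep2 cells were cultured in parallel with the plaque assays at compound concentrations of 0.01 nM to 100 μM. Viability was read by MTT, CellTox green or CellTiter-Glo.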

[12] = Cytotoxicity against human HepG2 cells by MTT assay; type: cell-based; method in brief: as §1
[13] = Oral bioavailability in Sprague-Dawley rat at 10 mg/kg administered via gavage measured after 0.02 to 24 hrs by tandem liquid chromatography/mass spectrometry; type: ADME, organism-based; settings: in vivo, time 0.02-24 hrs
Method in brief: (§2)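 Male Sprague–Dawley rats (200–250 g), 3 per route. IV bolus at 1 mg/kg, 1 mg/mL in 40:60 dimethylacetamide/saline; oral gavage at 5 or 10 mg/kg, 5 mg/mL in 1% methyl cellulose, 0.1% Tween 80 in water. Serial blood at 0.02–24 h (ten points) into heparin, spun at 4 °C, plasma frozen; acetonitrile protein precipitation, ESI LC-MS/MS with matrix curve and internal standards.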

[14] = Clearance in Sprague-Dawley rat at 1 mg/kg, iv administered […] measured after 0.02 to 24 hrs by tandem liquid chromatography/mass spectrometry; type: ADME, organism-based; settings: in vivo, time 0.02-24 hrs
[15] = Thermodynamic solubility in PBS at 1 to 100 uM at pH 7.4 by HPLC-UV method; type: physicochemical; settings: dose 1-100 µM, read-out: Therm_solubility
[16] = Volume of distribution at steady state in Sprague-Dawley rat at 1 mg/kg, iv administered […] measured after 0.02 to 24 hrs by tandem liquid chromatography/mass spectrometry; type: ADME, organism-based; settings: in vivo, time 0.02-24 hrs, read-out: Vdss; method in brief: as §2
[17] = Cmax in Sprague-Dawley rat at 5 mg/kg, po administered via gavage measured after 0.02 to 24 hrs by tandem liquid chromatography/mass spectrometry; type: ADME, organism-based; set-up: route oral, dose 5 mg/kg, time upper 24 hrs, time lower 0.02 hrs; settings: in vivo
Method in brief: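 Male Sprague–Dawley rats weighing 200–250 g, 3 per route, were used. The i.v. bolus was 1 mg/kg at 1 mg/mL in 40:60 dimethylacetamide/saline. Oral gavage doses were 5 or 10 mg/kg at 5 mg/mL in 1% methyl cellulose with 0.1% Tween 80. Heparinized blood was taken at 0.02–24 h (ten time points). Plasma was analyzed by LC-MS/MS after acetonitrile precipitation.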

[18] = Apparent permeability across apical to basolateral side in MDCK-MDR1 cells at 10 uM measured at 60 mins by LC-MS/MS analysis; type: ADME, cell-based, Canis lupus familiaris; settings: dog, mdck-mdr1, 1 h, 10 µM
[19] = Efflux ratio of apparent permeability in MDCK-MDR1 cells at 10 uM measured at 60 mins by LC-MS/MS analysis; type: ADME, cell-based, Canis lupus familiaris; settings: dog, mdck-mdr1, 1 h, 10 µM
[20] = Apparent permeability across basolateral side to apical side in MDCK-MDR1 cells at 10 uM measured at 60 mins by LC-MS/MS analysis; type: ADME, cell-based, Canis lupus familiaris; settings: dog
Human orthopneumovirus [21] = test: Antiviral activity against Respiratory syncytial virus A2 by Plaque reduction assay; type: functional, organism-based
Method in brief: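 Vero cells were infected with RSV A2 for 48 h with compound at 0.01 nM to 100 μM. Plaques were detected by immunostaining. Values are the average of at least two testing occasions.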

Fusion glycoprotein F0 = Fusion glycoprotein F0 (Human respiratory syncytial virus A (strain A2), UniProt P03420); test: Inhibition of Respiratory syncytial virus fusion protein
Method in brief: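 293T cells cotransfected with codon-optimized RSV A2 F plasmid and a GAL4-responsive luciferase reporter, mixed after 24 h with a second 293T population expressing GAL4-NF-κB transactivator. Threefold serial compound dilutions present during mixing; F-mediated fusion read as luciferase after 24 h. IC₅₀ averaged over at least two testing occasions.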

Chain of Fusion glycoprotein F0 (P03420 26-109 limits assumed): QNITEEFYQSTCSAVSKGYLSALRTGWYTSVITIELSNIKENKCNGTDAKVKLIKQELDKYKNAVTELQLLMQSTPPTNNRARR
Chain of Fusion glycoprotein F0 (P03420 137-574 limits assumed): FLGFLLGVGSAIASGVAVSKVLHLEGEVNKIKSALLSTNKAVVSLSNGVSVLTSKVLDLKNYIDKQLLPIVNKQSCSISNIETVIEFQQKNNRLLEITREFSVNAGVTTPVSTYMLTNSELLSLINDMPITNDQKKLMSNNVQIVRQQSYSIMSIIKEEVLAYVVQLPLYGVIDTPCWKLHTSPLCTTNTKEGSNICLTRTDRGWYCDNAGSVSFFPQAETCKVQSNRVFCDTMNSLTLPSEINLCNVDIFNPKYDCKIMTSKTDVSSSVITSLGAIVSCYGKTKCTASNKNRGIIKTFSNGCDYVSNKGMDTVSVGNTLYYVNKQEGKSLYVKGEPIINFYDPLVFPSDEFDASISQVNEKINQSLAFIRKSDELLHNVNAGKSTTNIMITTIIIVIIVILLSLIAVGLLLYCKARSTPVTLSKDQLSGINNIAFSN

SMILES: CC(C)CCn1c(CN2C(=O)C3(CC3)Oc3ccccc32)nc2cc(CN)ccc21
CC50 [1]: 22700 nM | EC50 (Human orthopneumovirus [2]): 1700 nM

SMILES: N=C(N)c1ccc2c(c1)nc(CN1C(=O)C3(CC3)c3ccc(F)cc31)n2CCCC(F)(F)F
EC50 (Human orthopneumovirus [10]): 0.5 nM | CC50 [11]: > 20000 nM

SMILES: CC(=O)N1CC2(C1)C(=O)N(Cc1nc3cc(CN)ccc3n1CCC(C)C)c1ccccc12
EC50 (Human orthopneumovirus [21]): 2.2 nM | IC50 (Fusion glycoprotein F0): 1.1 nM

SMILES: CC(C)CCn1c(CN2C(=O)C3(CCCC3)c3ccccc32)nc2cc(CN)ccc21
CC50 [1]: 9940 nM | EC50 (Human orthopneumovirus [2]): 580 nM

SMILES: CC(C)CCn1c(CN2C(=O)C3(CC3)Cc3ccccc32)nc2cc(CN)ccc21
CC50 [1]: 33400 nM | EC50 (Human orthopneumovirus [2]): 3400 nM

SMILES: CC(=O)NCc1ccc2c(c1)nc(CN1C(=O)C3(CC3)c3ccc(F)cc31)n2CCCC(F)(F)F
EC50 (Human orthopneumovirus [10]): 107 nM | CC50 [11]: > 20000 nM

SMILES: CC(C)CCn1c(CN2C(=O)C3(CCOCC3)c3ccccc32)nc2cc(CN)ccc21
EC50 (Human orthopneumovirus [21]): 3.4 nM | IC50 (Fusion glycoprotein F0): 0.69 nM

Continued by falling EC50 (Human orthopneumovirus [2]), values first:

EC50 (Human orthopneumovirus [2]): 444 nM
SMILES: N#Cc1ccc2c(c1)nc(CN1C(=O)C3(CC3)c3ccc(F)cc31)n2CCCC(F)(F)F
CC50 [12]: 23700 nM

EC50 (Human orthopneumovirus [2]): 240 nM
SMILES: CC(C)CCn1c(CN2C(=O)C3(CCC3)c3ccccc32)nc2cc(CN)ccc21
CC50 [1]: 13800 nM

fraction unbound at 5 µM [3]: 0.104 | bioavailability [13]: 8.8% | intrinsic clearance (CLint) [4]: 7 µL/min | clearance [14]: 108 mL/min/kg | solubility thermodynamic [15]: 1230 µM (≈ 500 µg/mL) | EC50 (Human orthopneumovirus [2]): 40.8 nM | Vd [16]: 11.9 L/kg | Cmax [17]: 31.3 ng/mL | fraction unbound at 5 µM [6]: 0.147 | fraction unbound at 5 µM [7]: 0.42 | Papp [18]: 0.19 10^-6 cm/s | Microsomal intrinsic clearance [8]: 37.8 µL/min | intrinsic clearance [9]: 2.23 µL/min | Ratio [19]: 227
SMILES: CC(C)CCn1c(CN2C(=O)C3(CC3)c3cccc(F)c32)nc2cc(CN)ccc21
CC50 [1]: 31100 nM

EC50 (Human orthopneumovirus [2]): 17.9 nM
SMILES: O=C1N(Cc2nc3ccccc3n2CCCC(F)(F)F)c2cc(F)ccc2C12CC2
CC50 [1]: > 25000 nM

EC50 (Human orthopneumovirus [2]): 6.7 nM
SMILES: CC(C)CCn1c(CN2C(=O)C3(CC3)c3ccc(Cl)cc32)nc2cc(CN)ccc21
CC50 [1]: 4500 nM

intrinsic clearance (CLint) [4]: 177 µL/min | EC50 (Human orthopneumovirus [2]): 5.4 nM | Papp B→A at 1 h, 10 µM [20]: 0.14 ×10⁻⁶ cm/s | Microsomal intrinsic clearance [8]: 71.3 µL/min | intrinsic clearance [9]: 328 µL/min
SMILES: O=C1N(Cc2nc3cc(Cl)ccc3n2CCCC(F)(F)F)c2cc(F)ccc2C12CC2
CC50 [1]: > 25000 nM

fraction unbound at 5 µM [3]: 0.19 | intrinsic clearance (CLint) [4]: 344 µL/min | EC50 (Human orthopneumovirus [2]): 4.2 nM | Papp at 1 h, 10 µM [5]: 7.3 ×10⁻⁶ cm/s | fraction unbound at 5 µM [6]: 0.15 | fraction unbound at 5 µM [7]: 0.11 | Microsomal intrinsic clearance [8]: < 29 µL/min | intrinsic clearance [9]: < 29 µL/min
SMILES: CC(C)CCn1c(CN2C(=O)C3(CC3)c3cc(F)ccc32)nc2cc(CN)ccc21
CC50 [1]: 7600 nM
